Test results from ChEMBL document CHEMBL4627259, “Discovery of LY3325656: A GPR142 agonist suitable for clinical testing in human” (Bioorg Med Chem Lett, 2020).
Calls of active or inactive are those of the source. The calls are words filed in the database; no cut-off is given here.

Experiments:
[1] = Drug metabolism in mouse microsomes assessed as drug turnover at 20 uM measured after 30 mins by LCMS analysis; format: ADME, Microsome; conditions: read-out: Drug metabolism
Procedure, shortened: (§1)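 High-throughput microsomal stability: compound at 20 uM incubated with mouse, rat, dog or human liver microsomes at 37 °C; percent parent remaining measured after 30 min and reported as % turnover.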

[2] = Drug metabolism in dog microsomes assessed as drug turnover at 20 uM measured after 30 mins by LCMS analysis; format: ADME, Canis lupus familiaris, Microsome; conditions: read-out: Drug metabolism; procedure, shortened: as §1
Cytochrome P450 2D6 = Cytochrome P450 2D6 (Homo sapiens, UniProt P10635); assay: Induction of CYP2D6 (unknown origin) at 10 uM; format: ADME
Chain of Cytochrome P450 2D6 (P10635 whole entry): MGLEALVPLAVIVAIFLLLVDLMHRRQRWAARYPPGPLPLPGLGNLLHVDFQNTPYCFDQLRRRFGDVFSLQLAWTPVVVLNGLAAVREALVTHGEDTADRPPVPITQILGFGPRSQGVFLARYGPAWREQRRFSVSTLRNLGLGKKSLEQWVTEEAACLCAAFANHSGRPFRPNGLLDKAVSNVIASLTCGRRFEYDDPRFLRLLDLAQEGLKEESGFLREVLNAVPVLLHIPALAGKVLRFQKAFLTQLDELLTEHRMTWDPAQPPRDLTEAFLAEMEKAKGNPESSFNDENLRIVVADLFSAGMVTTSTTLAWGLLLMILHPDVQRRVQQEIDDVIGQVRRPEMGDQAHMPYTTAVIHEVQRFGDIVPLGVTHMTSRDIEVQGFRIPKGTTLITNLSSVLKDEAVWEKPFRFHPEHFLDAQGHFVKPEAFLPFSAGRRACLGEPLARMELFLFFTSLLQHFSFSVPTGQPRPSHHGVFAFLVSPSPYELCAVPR

[3] = biological target: T1, Probable G-protein coupled receptor 142 (Homo sapiens, UniProt Q7Z601); assay: Agonist activity at human GPR142 receptor expressed in HEK293 cells assessed as accumulation of inositol phosphate incubated for 1 hr followed by IP1-d2 addition by HTRF assay; format: functional, cell-based
T1 sequence (Q7Z601 whole entry): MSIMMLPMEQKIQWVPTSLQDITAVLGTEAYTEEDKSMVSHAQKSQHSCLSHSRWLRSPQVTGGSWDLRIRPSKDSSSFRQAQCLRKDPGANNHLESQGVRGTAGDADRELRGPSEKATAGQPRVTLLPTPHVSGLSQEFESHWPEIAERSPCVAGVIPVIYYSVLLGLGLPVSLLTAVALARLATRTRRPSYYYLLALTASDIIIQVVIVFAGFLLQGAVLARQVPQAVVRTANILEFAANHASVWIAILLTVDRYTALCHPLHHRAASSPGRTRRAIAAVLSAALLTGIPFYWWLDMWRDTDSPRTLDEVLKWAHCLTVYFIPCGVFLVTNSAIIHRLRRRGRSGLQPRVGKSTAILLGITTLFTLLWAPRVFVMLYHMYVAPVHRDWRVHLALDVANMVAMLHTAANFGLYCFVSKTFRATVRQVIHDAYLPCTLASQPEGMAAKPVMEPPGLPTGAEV
Procedure, shortened: (§2)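 HEK293 cells stably expressing human GPR142 (DMEM, 10% FBS, 800 ug/mL G418, 37 °C, 5% CO2), seeded 5000 cells/well and left 18 h to attach. Compounds added at 30 uM to 1 nM, 1 h incubation in HBSS (+Ca, +Mg), 0.1% BSA, 50 mM LiCl, 20 mM HEPES pH 7.2. IP-1 HTRF read-out: IP1-d2 then cryptate, 1 h at 25 °C, 665/620 nm ratio converted via IP-1 standard curve; EC50 by 4-parameter logistic fit.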

[4] = Fractional renal clearance in dog at 1 mg/kg, iv or 5 mg/kg, po; format: ADME, organism-based, Canis lupus familiaris; conditions: in vivo
[5] = Toxicity in rat assessed as NOAEL administered as repeated dose for 1 month; conditions: in vivo
[6] = Volume of distribution at steady state in dog at 1 mg/kg, iv or 5 mg/kg, po; format: ADME, organism-based, Canis lupus familiaris; conditions: in vivo, read-out: Vdss
[7] = Drug metabolism in rat microsomes assessed as drug turnover at 20 uM measured after 30 mins by LCMS analysis; format: ADME, Microsome; conditions: read-out: Drug metabolism; procedure, shortened: as §1
CYP2C9 = CYP2C9 (Homo sapiens, UniProt P11712); assay: Inhibition of CYP2C9 (unknown origin) at 10 uM relative to control; format: ADME
Chain of CYP2C9 (P11712 whole entry): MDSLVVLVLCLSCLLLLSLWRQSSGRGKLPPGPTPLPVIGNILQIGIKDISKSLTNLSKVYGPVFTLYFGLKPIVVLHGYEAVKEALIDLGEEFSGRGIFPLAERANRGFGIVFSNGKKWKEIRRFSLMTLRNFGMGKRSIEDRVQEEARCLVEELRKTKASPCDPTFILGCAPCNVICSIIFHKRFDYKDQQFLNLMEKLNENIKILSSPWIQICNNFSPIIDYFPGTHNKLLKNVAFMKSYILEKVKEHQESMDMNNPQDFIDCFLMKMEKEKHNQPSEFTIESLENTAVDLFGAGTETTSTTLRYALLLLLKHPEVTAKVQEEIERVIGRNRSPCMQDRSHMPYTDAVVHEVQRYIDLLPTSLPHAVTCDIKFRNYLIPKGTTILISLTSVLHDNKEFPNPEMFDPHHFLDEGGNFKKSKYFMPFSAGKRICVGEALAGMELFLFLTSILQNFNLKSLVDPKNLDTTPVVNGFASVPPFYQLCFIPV

CYP3A4 = CYP3A4 (Homo sapiens, UniProt P08684); assay: Inhibition of CYP3A4 (unknown origin) at 10 uM relative to control; format: ADME
Chain of CYP3A4 (P08684 whole entry): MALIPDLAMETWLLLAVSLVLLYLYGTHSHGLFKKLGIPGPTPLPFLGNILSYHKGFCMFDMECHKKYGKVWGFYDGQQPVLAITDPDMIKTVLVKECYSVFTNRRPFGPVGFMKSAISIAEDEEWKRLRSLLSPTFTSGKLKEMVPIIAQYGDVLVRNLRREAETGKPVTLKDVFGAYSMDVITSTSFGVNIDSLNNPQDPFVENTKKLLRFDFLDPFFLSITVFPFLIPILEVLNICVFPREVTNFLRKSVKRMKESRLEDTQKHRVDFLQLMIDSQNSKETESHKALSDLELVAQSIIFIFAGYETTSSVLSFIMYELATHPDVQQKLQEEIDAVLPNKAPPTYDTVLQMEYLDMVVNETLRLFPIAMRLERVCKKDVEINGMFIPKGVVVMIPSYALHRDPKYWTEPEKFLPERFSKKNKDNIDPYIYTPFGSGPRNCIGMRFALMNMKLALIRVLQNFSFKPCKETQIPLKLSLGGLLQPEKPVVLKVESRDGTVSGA

[8] = Dissociation constant, pKa of compound; format: physicochemical
Cytochrome P450 3A4 = Cytochrome P450 3A4 (Homo sapiens, UniProt P08684); assay: Induction of CYP3A4 (unknown origin) at 10 uM; format: ADME
Chain of Cytochrome P450 3A4 (P08684 whole entry): as above

[9] = Volume of distribution at steady state in rat at 1 mg/kg, iv or 10 mg/kg, po; format: ADME, organism-based; conditions: in vivo, read-out: Vdss
[10] = Clearance in dog at 1 mg/kg, iv or 5 mg/kg, po; format: ADME, organism-based, Canis lupus familiaris; conditions: in vivo
[11] = Oral bioavailability in rat at 10 mg/kg; format: ADME, organism-based; conditions: in vivo
[12] = Drug metabolism in human microsomes assessed as drug turnover at 20 uM measured after 30 mins by LCMS analysis; format: ADME, Microsome; conditions: read-out: Drug metabolism; procedure, shortened: as §1
[13] = Oral bioavailability in dog at 5 mg/kg; format: ADME, organism-based, Canis lupus familiaris; conditions: in vivo
[14] = Solubility of compound at pH 2 to 7.5; format: physicochemical; conditions: buffer
CYP2D6 = CYP2D6 (Homo sapiens, UniProt P10635); assay: Inhibition of CYP2D6 (unknown origin) at 10 uM relative to control; format: ADME
Chain of CYP2D6 (P10635 whole entry): as the sequence (P10635 whole entry) above

[15] = Clearance in rat at 1 mg/kg, iv or 10 mg/kg, po; format: ADME, organism-based; conditions: in vivo
[16] = Permeability of compound; format: ADME; conditions: not told
[17] = Toxicity in dog assessed as NOAEL administered as repeated dose for 1 month; design: species or system Canis lupus familiaris; conditions: in vivo
Cytochrome P450 2C9 = Cytochrome P450 2C9 (Homo sapiens, UniProt P11712); assay: Induction of CYP2C9 (unknown origin) at 10 uM; format: ADME
Chain of Cytochrome P450 2C9 (P11712 whole entry): as the sequence (P11712 whole entry) above

Mus musculus [18] = assay: Hypoglycemic activity in diet-induced obese C57BL/6J mouse assessed as increase in insulin secretion at 15 mg/kg, po co-administered with 5 mg/kg DPP-4 inhibitor, sitagliptin 30 mins prior to glucose challenge measured after 15 mins by IPGTT; format: functional, organism-based
Mus musculus [19] = assay: Hypoglycemic activity in lean C57BL/6J mouse assessed as reduction in glucose level at 1 mg/kg, po administered 30 mins prior to glucose challenge measured for 60 mins by IPGTT; format: functional
Procedure, shortened: (§3)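 IPGTT in male C57BL/6 mice, lean or diet-induced obese; compound given orally 30 min before intraperitoneal glucose load; blood glucose followed over time. Mean ± SEM, n=5 per group, compared with vehicle (p<0.05, 0.01, 0.001).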

Mus musculus [20] = assay: Hypoglycemic activity in lean C57BL/6J mouse assessed as reduction in glucose level at 10 mg/kg, po administered 30 mins prior to glucose challenge measured for 60 mins by IPGTT; format: functional; procedure, shortened: as §3
Mus musculus [21] = assay: Hypoglycemic activity in lean C57BL/6J mouse assessed as reduction in glucose level at 0.03 mg/kg, po administered 30 mins prior to glucose challenge measured for 60 mins by IPGTT; format: functional; procedure, shortened: as §3
Mus musculus [22] = assay: Hypoglycemic activity in po dosed lean C57BL/6J mouse assessed as reduction in glucose level administered 30 mins prior to glucose challenge measured for 60 mins by IPGTT; format: functional, organism-based; procedure, shortened: as §3
[23] = Hypoglycemic activity in mouse pancreatic islets assessed as increase in glucose-dependent insulin secretion at 10 uM relative to control; format: functional, Pancreatic islet
Procedure, shortened: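 Isolated mouse pancreatic islets; glucose-dependent insulin secretion measured at 2.8 mM and 11.1 mM glucose with compound at 10 uM.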

Mus musculus [24] = assay: Hypoglycemic activity in lean C57BL/6J mouse assessed as reduction in glucose level at 0.3 mg/kg, po administered 30 mins prior to glucose challenge measured for 60 mins by IPGTT; format: functional; procedure, shortened: as §3
Mus musculus [25] = assay: Hypoglycemic activity in lean C57BL/6J mouse assessed as reduction in glucose level at 0.01 mg/kg, po administered 30 mins prior to glucose challenge measured for 60 mins by IPGTT; format: functional; procedure, shortened: as §3
Mus musculus [26] = assay: Hypoglycemic activity in lean C57BL/6J mouse assessed as reduction in glucose level at 0.1 mg/kg, po administered 30 mins prior to glucose challenge measured for 60 mins by IPGTT; format: functional; procedure, shortened: as §3
Mus musculus [27] = assay: Hypoglycemic activity in diet-induced obese C57BL/6J mouse assessed as reduction in glucose level at 15 mg/kg, po co-administered with 5 mg/kg DPP-4 inhibitor, sitagliptin 30 mins prior to glucose challenge measured after 120 mins by IPGTT; format: functional, organism-based; procedure, shortened: as §3
[28] = biological target: T2, Probable G-protein coupled receptor 142 (Homo sapiens) (UniProt Q7Z601); assay: Agonist activity at human GPR142 receptor expressed in HEK293 cells assessed as accumulation of inositol phosphate at 30 uM to 1 nM incubated for 1 hr followed by IP1-d2 addition by HTRF assay relative to control; format: functional, cell-based; procedure, shortened: as §2
T2 sequence (whole entry): T1 sequence (Q7Z601 whole entry)

Mus musculus [29] = assay: Hypoglycemic activity in diet-induced obese C57BL/6J mouse assessed as increase in plasma insulin secretion at 10 mg/kg, po administered 30 mins prior to glucose challenge measured after 15 mins by IPGTT; format: functional, organism-based; conditions: 15 mg/kg, in the assay text read “15 mg/kg” for “10 mg/kg”
Procedure, shortened: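 IPGTT in male diet-induced obese mice; compound given orally 30 min before intraperitoneal glucose; plasma insulin measured. Mean ± SEM, n=5 per group, versus vehicle.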

Mus musculus [30] = assay: Hypoglycemic activity in diet-induced obese C57BL/6J mouse assessed as reduction in glucose level at 15 mg/kg, po administered 30 mins prior to glucose challenge measured for 120 mins by IPGTT; format: functional, organism-based; procedure, shortened: as §3

metabolised at 0.5 h, 20 µM [1]	metabolised at 0.5 h, 20 µM [2]	EC50 [3]	CL [4]	Vd [6]	metabolised at 0.5 h, 20 µM [7]	inhibition at 10 µM (CYP2C9)	inhibition at 10 µM (CYP3A4)	pKa [8]	Vd [9]	clearance [10]	bioavailability [11]	metabolised at 0.5 h, 20 µM [12]	bioavailability [13]	inhibition at 10 µM (CYP2D6)	clearance [15]	SMILES	further results
22%	13%	43 nM	< 5%	1.3 L/kg	14%	11%	22%	5.9	1.1 L/kg	8.4 mL/min/kg	63%	14%	78%	16%	22.1 mL/min/kg	Cc1ncn(C)c1-c1nnc([C@@H]2C[C@H](N(C)C(=O)c3cccc(C(F)(F)F)c3)CCO2)[nH]1	Activity (Cytochrome P450 2D6): Not Active; NOAEL at 1 month [5]: 200 mg/kg; Activity (Cytochrome P450 3A4): Not Active; solubility [14]: > 2000 µg/mL; Papp [16]: 13.5 ×10⁻⁶ cm/s; NOAEL at 1 month [17]: 180 mg/kg; Activity (Cytochrome P450 2C9): Not Active
89%	28%	30 nM	20%	1.2 L/kg	41%	14%	6.1%	6.9	1.3 L/kg	17.6 mL/min/kg	28%	32%	66%	0%	49.6 mL/min/kg	Cc1ncn(C)c1NC(=O)[C@H]1CCC[C@@H](N(C)C(=O)c2cccc(C(F)(F)F)c2)C1	Activity (Mus musculus [18]): Active; inhibition in vivo at 1 mg/kg (Mus musculus [19]): 34%; inhibition in vivo at 10 mg/kg (Mus musculus [20]): 47%; inhibition in vivo at 0.03 mg/kg (Mus musculus [21]): 11%; Activity (Mus musculus [22]): Dose-dependent effect; fold change (FC) [23]: 1.4; inhibition in vivo at 0.3 mg/kg (Mus musculus [24]): 27%; inhibition in vivo at 0.01 mg/kg (Mus musculus [25]): 9%; inhibition in vivo at 0.1 mg/kg (Mus musculus [26]): 12%; Activity (Mus musculus [27]): Active; Emax [28]: 104%; Activity (Mus musculus [29]): Active; Activity (Mus musculus [30]): Active
